Sampled rows, rich in hits. Any-hit rate of the full collection: about 2.7%.
MLL AF4-AF9 inh – blocks AF4 peptide binding to human AF9 | P42568 | AlphaScreen, biotin-AF4 peptide binding to FLAG-AF9 | inhibition, % at 10 µM | 350,000 tested, 0.47% active;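 active means every replicate reaching a set inhibition limit, whatever the replicate mean, cut at about 25% in these data; inconclusive means mean inhibition reaches that limit but some replicates miss it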
S100A4 MyoIIA – blocks human S100A4 binding to myosin IIA peptide | P26447 | S100A4/TAMRA-MyoIIA peptide fluorescence polarization | inhibition, % at 10.7 µM | 360,000 tested, 0.14% active | AID 652163;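 active means mean inhibition of at least 70% across replicates, with every replicate also reaching that level; inconclusive means mean inhibition reaches 70% but some replicates fall short; inactive means mean inhibition below 70%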
Target sequence (P26447 whole entry, looked up): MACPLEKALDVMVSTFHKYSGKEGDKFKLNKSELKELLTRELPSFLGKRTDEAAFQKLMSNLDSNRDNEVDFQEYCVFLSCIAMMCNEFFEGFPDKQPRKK
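Compound dosing: one dose per compound; test system: human S100A4 monomer with TAMRA-labelled myosin IIA peptide; probe or stimulus: TAMRA-labelled myosin IIA heavy-chain peptide probe, 5 nM; medium: HEPES buffer with Ca2+, pH 7.2; schedule: 5 min incubation before reading; benchmarks: neutral control DMSO, positive control TFP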
CaV13 FRET inh – Disruptors of the CACNA1D IQ motif to Ca2+-dependent inactivation inhibitor domain association, primary screening, Förster resonance energy transfer in intact living … | HEK cells, CFP/YFP FRET ICDI-IQ, plate reader, 10 min; percent FRET-ratio fall versus neutral wells | inhibition, % at 12.3 µM | 340,000 tested, 0.098% active | AID 743397;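 active means mean replicate inhibition of at least 30% and at least 1% of replicates passing that level; inconclusive means only one of the two criteria is met; inactive means neither criterion is met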
SIRT5 block – blocks human SIRT5 desuccinylation of peptide; Q9NXA8; Purified SirT5, succinyl-peptide AMC, trypsin-coupled fluorescence; inhibition, % at 15 µM; 330,000 tested, 1.1% active; AID 652115; in the data active means inhibition above about 15%; inconclusive means no clear call, values can overlap the other calls
Target sequence (Q9NXA8 whole entry, looked up): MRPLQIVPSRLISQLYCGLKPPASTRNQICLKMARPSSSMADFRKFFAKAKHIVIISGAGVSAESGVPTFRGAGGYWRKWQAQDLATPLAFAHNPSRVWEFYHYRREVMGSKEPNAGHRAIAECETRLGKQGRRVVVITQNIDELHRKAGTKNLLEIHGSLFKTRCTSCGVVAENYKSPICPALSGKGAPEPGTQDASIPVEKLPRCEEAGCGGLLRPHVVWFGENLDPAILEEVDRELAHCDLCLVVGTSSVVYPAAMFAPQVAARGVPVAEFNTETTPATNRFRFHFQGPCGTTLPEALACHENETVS
DENV2 CPE – protects cells from dengue virus 2 cytopathic effect | DENV2-infected cells, cytopathic effect rescue, plate reader | CPE inhibition, % at 9.99 µM | 350,000 tested, 1.7% active | AID 651640; in the data active means CPE inhibition above about 20%, passing the limit was not always enough; inconclusive means no clear call, values can overlap the other calls; tested in BHK-21 cells
Hits are given with their value; - = inactive; ? = inconclusive; . = no result shown; + = active, no number.

SMILES	MLL AF4-AF9 inh	S100A4 MyoIIA	CaV13 FRET inh	SIRT5 block	DENV2 CPE
Cc1c(Br)c([N+](=O)[O-])nn1CC(=O)N1CCc2ccccc2C1	-	-	-	-	-
COc1cccc(C(=O)N2C[C@@H]3[C@H](c4ccccc42)[C@H](CO)N3C(C)=O)c1	-	-	.	-	-
CCN(CC)CCC(c1cc(OC)c(OC)c(OC)c1)c1c(OC)cc(OC)c2c(C)cc(=O)oc12 (configuration not stated)	-	-	-	-	-
CN(C)c1ccc(-c2nn3c(-c4ccccc4Cl)nnc3s2)cc1	.	.	-	.	.
O[C@H]1CN(CC2CCCCC2)[C@@H](c2ccc(Cl)cc2)C[C@@H]1n1cc(C2CC2)nn1	-	-	-	-	45.3
COc1ccc(CN(C)C[C@@H]2OCCCC[C@H](C)Oc3ccc(NS(=O)(=O)c4cccs4)cc3C(=O)N([C@@H](C)CO)C[C@@H]2C)cc1	-	-	.	-	-
COCC#Cc1ccc2c(c1)O[C@@H](CN(C)C(=O)Nc1ccc(OC)cc1)[C@H](C)CN([C@@H](C)CO)S2(=O)=O	-	-	.	-	?
COc1ccc(NC(=O)Nc2ccc3c(c2)C(=O)N([C@@H](C)CO)C[C@H](C)[C@@H](CN(C)S(=O)(=O)c2ccccc2)OCCCC[C@@H](C)O3)cc1	-	-	.	-	-
O=C(c1ccccn1)N1C[C@@H]2[C@H](c3ccccc31)[C@@H](CO)N2C(=O)C1CCCC1	-	-	.	-	-
O=C(CSc1ccc(-c2ccccn2)nn1)c1ccc(F)cc1	-	-	-	-	-
CCCNC(=O)N1CC(=O)N2[C@H](CO)[C@H](c3ccc(C#Cc4ccc(F)cc4)cc3)[C@H]2C1	-	-	.	-	-
CCOc1cc(N2CCOCC2)c(OCC)cc1NC(=O)C(C)Oc1ccccc1 (configuration not stated)	29.4	-	-	-	?
C[C@H](CO)N1C[C@H](C)[C@@H](CN(C)C(=O)Nc2ccccc2)OCCCC[C@H](C)Oc2ccc(NC(=O)Nc3ccc4c(c3)OCO4)cc2C1=O	-	-	.	-	-
O=C(NCc1ccccc1)C(c1ccncc1)n1c(=O)c(-c2ccccc2)nc2ccccc21 (configuration not stated)	.	-	-	-	40
COc1ccccc1NC(=O)CNC(c1ccccc1)c1ccccc1	-	-	-	-	-
COc1cccc(/C=C2/Sc3ccc(C(=O)NCCN4CCCC4)cc3NC2=O)c1	37	-	-	-	-
N#CC1=C(N)Oc2cc(N)ccc2C1c1ccc(F)cc1F (configuration not stated)	-	-	+	-	?
O=C(COCC(=O)N/N=C/c1ccccc1F)N/N=C/c1ccccc1F	-	-	-	-	-
Cc1cc(O)cc(=O)n1-c1cccc(C(F)(F)F)c1	.	-	-	.	-
Cc1c(C(=O)Nc2c(F)cccc2F)sc2ncn(CC(=O)N3CCCCC3)c(=O)c12	-	-	-	-	-
C[C@@H]1CN([C@H](C)CO)C(=O)c2cc(NS(=O)(=O)c3cn(C)cn3)ccc2O[C@@H]1CN(C)Cc1ccc2c(c1)OCO2	-	-	.	-	-
CC(C)CCNC(=O)C1CC(c2ccccc2C(F)(F)F)=NO1 (configuration not stated)	.	-	-	.	35
CC(C)C#Cc1ccc([C@H]2[C@H]3CN(C(=O)C4CCCCC4)CC(=O)N3[C@H]2CO)cc1	-	-	.	-	-
COC(=O)C1=CO[C@@H](O[C@@H]2O[C@H](CO)[C@@H](O)[C@H](O)[C@H]2O)C2C1CC(O)O[C@H]2C (some centres not stated)	-	-	-	.	23
CCO[C@@H]1OC(C(=O)NCc2nc3ccccc3[nH]2)=C[C@H](c2csc3ccccc23)[C@H]1CCCO	-	-	-	31	-
SMILES	MLL AF4-AF9 inh	S100A4 MyoIIA	CaV13 FRET inh	SIRT5 block	DENV2 CPE
C[C@H](CO)N1C[C@H](C)[C@@H](CN(C)C(=O)CCCN(C)C)OCc2cnnn2CCCC1=O	-	-	.	-	-
COC(=O)c1ccc(/C=N/NC(=O)CNc2cccc(C)c2)cc1	-	-	-	24	-
CC(=O)NCc1ccc(C(=O)COC(=O)COc2ccc(Cl)c(C)c2)s1	-	-	-	-	65.0
COc1ccc2c3c([nH]c2c1)[C@@H](CO)N(Cc1ccc(F)cc1)CC31CN(C(=O)NC(C)C)C1	-	.	.	.	93
COc1cccc(-c2ncc3ccccc3c2COC(=O)c2ccc(F)cc2)c1	.	-	-	.	102
CC(C)NC(=O)N(C)C[C@H]1OCc2cn(nn2)CCCC(=O)N([C@@H](C)CO)C[C@@H]1C	-	-	.	-	32.4
COc1ccc(NC(=O)N(C)C[C@@H]2Oc3ccc(NC(=O)NC(C)C)cc3C(=O)N([C@@H](C)CO)C[C@@H]2C)cc1	-	-	.	-	-
Cc1occc1C(=O)N1CCCC(N2CCN(c3ccccc3F)CC2)C1 (configuration not stated)	-	-	-	-	26
CS(=O)(=O)N(CC(=O)N1CCN(Cc2ccccc2)CC1)c1cccc(F)c1	-	-	-	19.2	-
COCC(=O)N1[C@H](CO)[C@@H](c2ccccc2)[C@@H]1CNC(=O)c1ccccn1	-	-	.	15.1	-
CO[C@H]1CN(C)C(=O)c2cc(NS(=O)(=O)c3cccc(F)c3)ccc2OC[C@H](C)N(Cc2cc(F)ccc2F)C[C@@H]1C	-	-	.	16	-
CNC[C@@H]1OCCCC[C@H](C)Oc2ccc(NS(=O)(=O)c3c(C)noc3C)cc2C(=O)N([C@@H](C)CO)C[C@@H]1C	.	.	.	.	132
COc1cc(OC)cc(C(=O)OC/C(O)=C(\C#N)c2nc3ccccc3[nH]2)c1	-	-	-	-	60
C[C@H](CO)N1C[C@H](C)[C@H](CN(C)S(=O)(=O)c2cccs2)Oc2c(NC(=O)C3CCCCC3)cccc2C1=O	-	?	.	17	-
CN(C)CC(=O)N[C@@H]1C=C[C@H](CC(=O)NCc2ccccc2F)O[C@H]1CO	-	-	.	-	-
Cc1ccc(-c2ccc(=O)n(CC(=O)Nc3ccc4c(c3)OCCO4)n2)cc1	-	-	-	20.5	-
COc1ccc(C=O)c2[nH]c3c(Cl)ncnc3c12	-	-	-	16.9	-
C[C@@H]1CCCCO[C@H](CN(C)C(=O)Nc2ccc(F)cc2)[C@H](C)CN([C@@H](C)CO)C(=O)c2cc(NS(=O)(=O)c3cn(C)cn3)ccc2O1	-	-	.	-	-
CCOC(=O)C1=C[C@@H](c2ccccc2)N(S(=O)(=O)c2ccc(C)cc2)[C@H]1c1ccccc1Cl	-	-	-	23	-

High-throughput results deposited in PubChem by Broad Institute.
